Test results taken from ChEMBL document CHEMBL4152290, “1H-Benzo[d]imidazoles and 3,4-dihydroquinazolin-4-ones: Design, synthesis and antitubercular activity” (Eur J Med Chem, 2018).

Assays:
Danio rerio [1] = organism: Danio rerio; experiment: Cardiotoxicity in Zebrafish AB embryos assessed as heart beat rate at 3 uM measured at 5 days post fertilization by stereomicroscopic method (reference value: 148.1 to 158.2 bpm); assay type: organism-based; conditions: in vivo, 120 h
[2] = Stability of the compound in PBS containing 10% DMSO at 25 degC measured after 24 hrs by HPLC analysis; assay type: physicochemical; conditions: buffer
[3] = Stability of the compound in PBS containing 10% DMSO at 25 degC measured after 9 hrs by HPLC analysis; assay type: physicochemical; conditions: buffer
[4] = Stability of the compound in PBS containing 10% DMSO at 37 degC measured after 12 hrs by HPLC analysis; assay type: physicochemical; conditions: read-out: Stability
Danio rerio [5] = organism: Danio rerio; experiment: Toxicity in Zebrafish AB embryos assessed as morphological alteration by measuring effect on surface area of eyes at 3 to 20 uM measured at 2 to 5 days post fertilization by stereomicroscopic method; assay type: organism-based; conditions: in vivo
Procedure, shortened: (§1)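 AB embryos are treated from 2 hpf to 5 dpf at 3.0, 15.0 and 20.0 µM in fish water with 1% DMSO, at 28 °C. Controls are fish water and 1% DMSO. Larvae are photographed under a stereomicroscope (3×) at 2 and 5 dpf, n = 30. Body length (µm), ocular distance (µm) and eye surface area (µm²) are measured from the images.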

[6] = Cytotoxicity against African green monkey Vero assessed as cell viability at 10 ug/ml after 72 hrs by MTT assay (reference value: 100%); assay type: cell-based; conditions: chlorocebus sabaeus, Vero cells; read-out: Activity
Procedure, shortened: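 Cells were grown in DMEM with 10% heat-inactivated FBS and penicillin-streptomycin, seeded at 2×10^3/well (HepG2, HaCat) or 1×10^3/well (Vero), then left 24 h. Compound was applied at 10 µg/mL final (2% DMSO) for 72 h at 37 °C, 5% CO2. MTT 1 mg/mL was added for 3 h, formazan dissolved in DMSO, and A595 read. Viability is expressed relative to 2% DMSO wells; mean ± SEM, triplicates, three independent experiments.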

[7] = Stability of the compound in PBS containing 10% DMSO at 37 degC measured after 6 hrs by HPLC analysis; assay type: physicochemical; conditions: read-out: Stability
Danio rerio [8] = organism: Danio rerio; experiment: Cardiotoxicity in Zebrafish AB embryos assessed as heart beat rate at 3 uM measured at 2 days post fertilization by stereomicroscopic method (reference value: 128.7 to 146.3 bpm); assay type: organism-based; conditions: in vivo, 48 h
Danio rerio [9] = organism: Danio rerio; experiment: Cardiotoxicity in Zebrafish AB embryos assessed as heart beat rate at 15 uM measured at 5 days post fertilization by stereomicroscopic method (reference value: 148.1 to 158.2 bpm); assay type: organism-based; conditions: in vivo, 120 h
[10] = Stability of the compound in PBS containing 10% DMSO at 25 degC measured immediately by HPLC analysis; assay type: physicochemical; conditions: read-out: Stability
Danio rerio [11] = organism: Danio rerio; experiment: Toxicity in Zebrafish AB embryos assessed as morphological alteration by measuring effect on ocular distance at 3 to 20 uM measured at 2 to 5 days post fertilization by stereomicroscopic method; assay type: organism-based; conditions: in vivo; procedure, shortened: as §1
Danio rerio [12] = organism: Danio rerio; experiment: Toxicity in Zebrafish AB embryos assessed as morphological alteration by measuring effect on body length of larvae at 20 uM measured at 2 to 5 days post fertilization by stereomicroscopic method; assay type: organism-based; conditions: in vivo; procedure, shortened: as §1

SMILES	Activity (Danio rerio [1]) [bpm]	Stability [2] [%]	Stability [3] [%]	remaining at 12 h [4] [%]	Activity (Danio rerio [5])	viability at 72 h, 10 ug/ml [6] [%]	remaining at 6 h [7] [%]	Activity (Danio rerio [8]) [bpm]	Activity (Danio rerio [9]) [bpm]	remaining at 0 h [10] [%]	Activity (Danio rerio [11])	Activity (Danio rerio [12])
O=C(CSc1nc2ccccc2c(=O)[nH]1)NC1CCCCC1	162.8	109	118	120	Non-Toxic	90	111	149.5	163	100	Non-Toxic	–
CC1CCCC(NC(=O)CSc2nc3ccccc3c(=O)[nH]2)C1 (stereo not drawn)	157.2	100	100	100	Non-Toxic	89	101	151.2	157.4	100	Non-Toxic	–
C[C@H]1CC[C@H](NC(=O)CSc2nc3ccccc3c(=O)[nH]2)CC1	149.2	26	64	70	Non-Toxic	88	87	135.5	157.4	100	Non-Toxic	Toxic
CC1CCCCC1NC(=O)CSc1nc2ccccc2c(=O)[nH]1 (stereo not drawn)	162.6	138	127	70	Non-Toxic	102	75	156.3	163.4	100	Non-Toxic	–
CC1CCC(NC(=O)CSc2nc3ccccc3c(=O)[nH]2)CC1 (stereo not drawn)	147.7	111	99	70	Non-Toxic	84	59	122.3	150.3	100	Non-Toxic	–
O=C(CSc1nc2ccccc2c(=O)[nH]1)NCC1CCCCC1	157.8	114	116	111	Non-Toxic	89	109	140.7	158.9	100	Non-Toxic	–
O=C(CSc1nc2ccccc2c(=O)[nH]1)NC1CCCCCC1	160.1	122	91	81	Non-Toxic	91	67	139.6	160.4	100	Non-Toxic	–
